5-HT1A blocker: human 5-HT1a receptor antagonists, primary screen, cell-based, CHO, Ga15 NFAT-bla reporter | 5-hydroxytryptamine receptor 1A (Homo sapiens), P08908 | CHO 5-HT1a Ga15 NFAT-bla reporter, antagonist mode | inhibition, % at 10 µM | 62,000 compounds, 0.68% hits;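 active means inhibition above the mean of all tested compounds plus 3 SD, cut at about 43% in these data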;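 further: receptor stimulated by 5-CT agonist at 100 nM near EC80; beta-lactamase reporter measured by ratiometric fluorescence of a cleavable substrate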
HTR1E agonist: 5-HT1E receptor agonists, primary screen, cell-based, HTS. 5-hydroxytryptamine receptor 1E (Homo sapiens), P28566. CHO 5-HT1E Ga15 NFAT-bla reporter, FRET; 0% DMSO wells, 100% control agonist wells. activation, % at 6 µM. 65,000 compounds, 0.69% hits;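 active means activation above a set limit, the screen-wide mean activation plus 3 SD, cut at about 8.5% in these data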;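 further: 100% = positive control agonist at 1 µM giving full maximal response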
5HT1a ag: human 5-HT1a receptor agonists, primary screen, cell-based, CHO, Ga15 NFAT-bla reporter. 5-hydroxytryptamine receptor 1A (Homo sapiens), P08908. CHO 5-HT1a Ga15 NFAT-bla reporter, FRET ratio; 0% basal, 100% maximal reference agonist. activation, % at 10 µM. 65,000 compounds, 0.56% hits;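 active means activation above the screen-wide mean activation plus 3 SD, cut at about 19% in these data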;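 further: 0% = DMSO wells and 100% = 5-CT at EC100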
S1P3 ag: human S1P3 receptor agonists, primary screen, cell-based, primary and confirmation, NFAT-BLA reporter | Sphingosine 1-phosphate receptor 3 (Homo sapiens), Q99500 | S1P3 NFAT-BLA reporter cells, agonism, FRET ratio; relative to 1 µM S1P, basal subtracted | activation, % at 4.5 µM | 60,000 compounds, 0.1% hits | AID 373, 2006;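 active means activation above the screen-wide mean plus 3 SD, cut at about 4.5% in these data, passing the limit was not always enough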
Target sequence (Q99500 whole entry, looked up): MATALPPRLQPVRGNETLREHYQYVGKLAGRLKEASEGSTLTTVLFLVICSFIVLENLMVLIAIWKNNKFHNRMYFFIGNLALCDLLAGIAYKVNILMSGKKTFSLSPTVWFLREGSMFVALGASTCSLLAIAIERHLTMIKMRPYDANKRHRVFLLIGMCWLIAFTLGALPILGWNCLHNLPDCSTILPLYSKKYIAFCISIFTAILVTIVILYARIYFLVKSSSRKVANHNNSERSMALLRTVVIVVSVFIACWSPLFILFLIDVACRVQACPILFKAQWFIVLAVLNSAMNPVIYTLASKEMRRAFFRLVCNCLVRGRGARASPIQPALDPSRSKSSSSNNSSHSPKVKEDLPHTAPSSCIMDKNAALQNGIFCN
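Measure – % activation relative to 1 µM S1P (100%), per plate · System – stable CHO line with human S1P3, Gα16, NFAT-BLA reporter · Timing – cells plated overnight, compound 4 h 37 °C, substrate 2 h RT · Technique – fluorescent BLA substrate, ex 405 nm, em 460/535 nm ratio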
S1P1 ag pot: S1P1 agonists and agonism potentiators, primary screen, cell-based, primary and confirmation screens, CRE-bla reporter; Sphingosine 1-phosphate receptor 1 (Homo sapiens), P21453; S1P1 CRE-bla cells, forskolin, beta-lactamase FRET, potentiator mode; S1P1 agonist co-added at EC20, 2 nM; 100% = saturating reference agonist, 0% = basal; activation, % at 9.5 µM; 56,000 compounds, 0.57% hits; AID 449, 2006;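 active means activation above a cutoff set at the mean activation of all tested compounds plus 3 SD, cut at about 54% in these data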;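 further: forskolin at 4 µM as EC80 and the EC20 agonist is SEW2871; 100% = SEW2871 at its EC100 plus forskolin at EC80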
HTR1E antagonist: 5-HT1E receptor antagonists, primary screen, cell-based, HTS; AID 571, 2007; CHO 5-HT1E Ga15 NFAT-bla reporter, FRET, antagonist; inhibition, % at 6 µM; 65,000 compounds, 0.99% hits;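 active means inhibition above a set limit, the mean inhibition across every tested compound plus 3 SD, cut at about 29% in these data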;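 further: signal is the 460 over 535 nm emission ratio of beta-lactamase substrate; 0% = agonist plus DMSO wells and 100% = wells without agonist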
Active calls of the source: *. Most compounds without a hit are left out; they make up all but 3% or so of the library.

Results for O=C1CC(C(=O)Nc2ccc(C(=O)N3CCOCC3)cc2)C2(CCCCC2)O1 (stereo not drawn) ?
5-HT1A blocker: -14; HTR1E agonist: 0; 5HT1a ag: -1; S1P3 ag: -1; S1P1 ag pot: -28; HTR1E antagonist: -1

Results for CCN1CCN(c2nc(-c3cccnc3)nc3ccccc23)CC1 ?
5-HT1A blocker: -3; HTR1E agonist: 13*; 5HT1a ag: 4; S1P3 ag: 0; S1P1 ag pot: 0; HTR1E antagonist: 7

What do the screens show for `COc1ccc(NC(=O)CSc2nnc(CNc3ccc(F)cc3)o2)c(OC)c1`?
5-HT1A blocker: 2; HTR1E agonist: 0; 5HT1a ag: -2; S1P3 ag: 1; S1P1 ag pot: -4; HTR1E antagonist: -4

What do the screens show for `CCC(=O)N1CCN(c2ccccc2NC(=O)COc2cc(C)ccc2C(C)C)CC1`?
5-HT1A blocker: 58*; HTR1E agonist: -1; 5HT1a ag: 5; S1P3 ag: 2; S1P1 ag pot: -11; HTR1E antagonist: 3

How did COc1cccc(OCCOCCNCCO)c1 do in these assays?
5-HT1A blocker: 0; HTR1E agonist: 0; 5HT1a ag: 42*; S1P3 ag: -1; S1P1 ag pot: -13; HTR1E antagonist: 2

What do the screens show for `CN1CCN(C(=O)c2ccccc2NC(=O)Cc2ccccc2)CC1`?
5-HT1A blocker: 2; HTR1E agonist: 0; 5HT1a ag: 0; S1P3 ag: -1; HTR1E antagonist: 0

Results for O=C(NCCc1c[nH]c2ccccc12)c1ccc(-n2cnnn2)cc1 ?
5-HT1A blocker: 4; HTR1E agonist: -1; 5HT1a ag: -4; S1P3 ag: 0; S1P1 ag pot: 6; HTR1E antagonist: 10

How did COc1ccc(-n2c(SCC(=O)N3CCN(c4ccccc4)CC3)nc3c(c2=O)SCC3)cc1 do in these assays?
5-HT1A blocker: -15; HTR1E agonist: 1; 5HT1a ag: 2; S1P3 ag: -1; S1P1 ag pot: 10; HTR1E antagonist: -14

Results for COc1ccc(-c2cc(C(=O)Nc3ccccc3SC)no2)cc1OC ?
5-HT1A blocker: -14; HTR1E agonist: 1; 5HT1a ag: 2; S1P3 ag: -1; S1P1 ag pot: -6; HTR1E antagonist: -15

Results for Cc1cc(C(=O)COC(=O)c2csc3c2CCCC3)c(C)n1C ?
5-HT1A blocker: 2; HTR1E agonist: -1; 5HT1a ag: 0; S1P3 ag: 0; S1P1 ag pot: 79*; HTR1E antagonist: 2

What do the screens show for `O=C(c1c(Cl)nc2sccn12)N1CCN(c2cccc(Cl)c2)CC1`?
5-HT1A blocker: 24; HTR1E agonist: -1; 5HT1a ag: -3; HTR1E antagonist: 42*

What do the screens show for `COc1cccc(-c2nc(-c3ccc(NC(=O)c4cccnc4)cc3)no2)c1`?
5-HT1A blocker: -2; HTR1E agonist: 0; 5HT1a ag: -4; S1P3 ag: -1; S1P1 ag pot: 60*; HTR1E antagonist: 6

Results for CCCS(=O)(=O)N1CCC(C(=O)NCc2ccccc2Cl)CC1 ?
5-HT1A blocker: 6; HTR1E agonist: 0; 5HT1a ag: 2; S1P3 ag: 0; S1P1 ag pot: -20; HTR1E antagonist: -5

How did COC(=O)C1=C(N)n2c(s/c(=C\c3cccnc3)c2=O)=C(C(=O)OC)C1c1cccnc1 (stereo not drawn) do in these assays?
5-HT1A blocker: 5; HTR1E agonist: 1; 5HT1a ag: -3; S1P3 ag: -1; S1P1 ag pot: 0; HTR1E antagonist: 7

What do the screens show for `Cc1ccc(S(=O)(=O)CC(=O)N(C)C)cc1`?
5-HT1A blocker: -14; HTR1E agonist: 0; 5HT1a ag: 1; HTR1E antagonist: -1

How did c1ccc(-c2nnc3n2N=C(c2ccc4c(c2)OCO4)CS3)nc1 do in these assays?
HTR1E agonist: -1; 5HT1a ag: -1; S1P3 ag: -1; S1P1 ag pot: 4; HTR1E antagonist: 2

Results for Cc1nc(N2CCN(Cc3nc4ccccc4[nH]3)CC2)c2oc3ccccc3c2n1 ?
5-HT1A blocker: 11; HTR1E agonist: 28*; 5HT1a ag: 3; HTR1E antagonist: 31*

Results for COc1ccc(OC)c(C(c2nnnn2CCC(C)C)N2CCN(C(=O)c3ccco3)CC2)c1 (stereo not drawn) ?
5-HT1A blocker: 17; HTR1E agonist: -1; 5HT1a ag: 1; S1P3 ag: 0; S1P1 ag pot: -1; HTR1E antagonist: -6

Results for CC(=O)c1c(C)[nH]c(C(=O)OCCCCN2C(=O)c3ccccc3C2=O)c1C ?
5-HT1A blocker: 7; HTR1E agonist: 0; 5HT1a ag: 4; S1P3 ag: -2; S1P1 ag pot: 97*; HTR1E antagonist: 15

Results for O=C(Nc1ccc(N2CCCC2)c(Cl)c1)c1ccc(Br)o1 ?
5-HT1A blocker: -8; HTR1E agonist: 0; 5HT1a ag: 2; S1P3 ag: -1; S1P1 ag pot: 97*; HTR1E antagonist: -5

How did O=C(NCC1COc2ccccc2O1)C1CCN(S(=O)(=O)c2cccc3nsnc23)CC1 (stereo not drawn) do in these assays?
5-HT1A blocker: 5; HTR1E agonist: -1; 5HT1a ag: 0; S1P3 ag: 0; S1P1 ag pot: 3; HTR1E antagonist: 5

How did CC(C)c1cc(C(F)(F)F)n2nc(C(=O)Nc3ccc4c(c3)OCO4)cc2n1 do in these assays?
5-HT1A blocker: 13; HTR1E agonist: 0; 5HT1a ag: 1; S1P3 ag: 0; S1P1 ag pot: 102*; HTR1E antagonist: 24

Results for CCOc1ccc(CCNS(=O)(=O)c2cnc[nH]2)cc1OCC ?
5-HT1A blocker: -1; HTR1E agonist: 0; 5HT1a ag: 1; S1P3 ag: -1; S1P1 ag pot: -17; HTR1E antagonist: 31*

What do the screens show for `C=CCn1c(=O)c2ccccc2n2c(SCc3nc(N)nc(Nc4ccccc4C)n3)nnc12`?
5-HT1A blocker: -46; HTR1E agonist: 0; 5HT1a ag: 0; S1P3 ag: 0; S1P1 ag pot: -55; HTR1E antagonist: 30*

What do the screens show for `Cc1ccc2oc(=O)c3cnn(CC(=O)NC4CCCCC4C)c3c2c1` (stereo not drawn)?
5-HT1A blocker: 9; HTR1E agonist: 0; 5HT1a ag: -2; S1P3 ag: -1; S1P1 ag pot: 5; HTR1E antagonist: -5

Results for COc1ccccc1N1CCN(Cc2ccc(Br)o2)CC1 ?
5-HT1A blocker: 10; HTR1E agonist: 6; 5HT1a ag: -1; S1P3 ag: -1; S1P1 ag pot: -3; HTR1E antagonist: -2

How did O=c1cc(-c2ccccc2)[nH]c2ccccc12 do in these assays?
5-HT1A blocker: 33; HTR1E agonist: -1; 5HT1a ag: -1; S1P3 ag: 0; S1P1 ag pot: 8; HTR1E antagonist: 53*

From PubChem
